# CYP2C19 act: increases human CYP2C19 enzyme activity; 96,000 tested, under 10 active; recombinant CYP2C19, luciferin-H EGE luminescence; stronger effect = higher value; 0 = fully inhibited enzyme, 1 = untreated enzyme; activation factor at 5 µM; AID 1025;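 active means activation factor of at least 2 at 5 µM in the primary screen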;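 further: 0 = wells with 2.5 mM tranylcypromine and 1 = vehicle-only wells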
# CYP2C19 inh: human CYP2C19 inhibition; 21% of 96,000 active; CYP2C19 Supersomes, luciferin-H EGE luminescence, 30 min; inhibition, % at 5 µM; P33261;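 active means CYP2C19 inhibition above a set limit at 5 µM in the primary screen, cut at about 50% in these data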;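 further: plate controls were negative control wells for no effect and 2.5 mM tranylcypromine positive control for full effect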
# Cav3 T inh: human Cav3.2 channel inhibition, primary screen; O95180; Cav3.2-expressing cells, Fluo-4 calcium fluorescence FDSS; stronger effect = lower value; B-score at 10 µM; 4% of 100,000 active;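 active means single-dose well whose peak fluorescence ratio is a statistical outlier from its plate by either plate-standardised score or position-corrected B-score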
# HIV Rev-RRE inh: inhibitors of HIV-1 Rev-RRE RNA interaction; Rev peptide-RRE RNA binding, FRET; inhibition, % at 8 µM; 0.79% of 97,000 active; AID 704;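 active means inhibition above the screen-wide mean plus 3 SD, cut at about 35% in these data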;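 further: 0% = median DMSO wells and 100% = median Neomycin B control wells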
# Target sequence (P05866 whole entry, looked up): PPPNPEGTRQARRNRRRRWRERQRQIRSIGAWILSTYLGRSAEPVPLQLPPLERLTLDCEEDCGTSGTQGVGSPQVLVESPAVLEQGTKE
#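 assay system = Cy5-tagged RRE RNA duplex with fluorescein-tagged Rev peptide | incubation = 5 + 15 min at 25 °C | also added = labelled Rev peptide | measure = % inhibition of FRET ratio versus controls | benchmarks = DMSO wells as 0% and neomycin B wells as 100% inhibition | measured by = FRET fluorescence readout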
# CYP2C9 activ: CYP2C9 (human) activation. recombinant CYP2C9, luciferin-H conversion, luminescence; stronger effect = higher value; factor 1 = untreated enzyme, 0 = blocked. 1.4% of 96,000 active. P11712. activation factor at 5 µM. AID 1024;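 active means activation factor of 2 or more for CYP2C9 at a 5 µM dose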;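 further: 0 = sulfaphenazole-blocked wells and 1 = vehicle-only wells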
# Target sequence (P11712 whole entry, looked up): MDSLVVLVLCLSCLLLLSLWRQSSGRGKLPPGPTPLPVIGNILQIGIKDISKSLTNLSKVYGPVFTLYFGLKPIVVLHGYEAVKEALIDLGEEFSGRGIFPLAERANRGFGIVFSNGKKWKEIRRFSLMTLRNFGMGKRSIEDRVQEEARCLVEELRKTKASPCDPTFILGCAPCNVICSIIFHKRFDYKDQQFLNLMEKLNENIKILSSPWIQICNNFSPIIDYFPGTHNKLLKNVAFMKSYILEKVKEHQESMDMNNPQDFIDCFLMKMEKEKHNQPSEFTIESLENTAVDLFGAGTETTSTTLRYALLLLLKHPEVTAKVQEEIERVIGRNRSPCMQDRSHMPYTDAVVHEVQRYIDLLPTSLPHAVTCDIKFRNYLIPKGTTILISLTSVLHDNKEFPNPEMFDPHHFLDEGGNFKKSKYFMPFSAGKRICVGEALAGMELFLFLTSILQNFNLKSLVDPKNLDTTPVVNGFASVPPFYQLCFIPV
# CYP2C9 inhib: human CYP2C9 inhibition; P11712; CYP2C9 Supersomes, luciferin-H conversion, luminescence; inhibition, % at 5 µM; 20% of 96,000 active;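 active means blocking of liver enzyme CYP2C9 beyond about 50% at 5 µM, limit read from the data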
# Numbers without * were called inactive; nt = not tested or not shown. Most compounds without a hit are left out; they make up all but 27% or so of the library.
SMILES,CYP2C19 act,CYP2C19 inh,Cav3 T inh,HIV Rev-RRE inh,CYP2C9 activ,CYP2C9 inhib
O=c1c2c(-c3ccco3)csc2nc(SCc2cn3cccnc3n2)n1-c1ccccc1,0.5,53*,-4.4*,1,0,97*
CCCC(c1nnnn1C(C)(C)CC)N(Cc1ccco1)Cc1cc2ccc(OC)cc2[nH]c1=O (stereo unspecified),0.7,29,-3.9,3,0.6,41
C=CCNc1nc(NC(C)(C)CO)nc(OC)n1,nt,nt,0.05,3,nt,nt
CCOC(=O)c1ccccc1NC(=O)CN(c1cccc(OC)c1)S(C)(=O)=O,0,99*,-2.1,nt,0.1,95*
CCN(CC)CCCNc1nc2ccccc2[nH]1,1,-2,-1.4,4,1.1,-6
COCCNC(=O)COc1ccc(C)cc1C,0.3,67*,1.2,4,0.9,9
CCc1ccc(CCC(=O)Nc2ccc(C)c(C)c2)o1,0.5,51*,-2.1,nt,0.9,14
COc1ccc2nc(N=Nc3ccc(N(C)C)cc3)sc2c1,0.4,58*,nt,-14,0.8,21
COc1ccc(C(=O)COC(=O)CN2CC(=O)Oc3ccccc32)cc1Br,0.6,38,0.6,4,0.5,46
Cc1cc(C)c(C#N)c(SCCS(=O)(=O)Cc2ccccc2)n1,0.9,8,-0.16,6,1.8,-76
N#CC(c1ccccc1)c1ccc2c(C(F)(F)F)cc(C(F)(F)F)nc2n1 (stereo unspecified),1.1,-5,0.77,2,0.8,16
COc1cc(CNCc2cccs2)ccc1OCc1cccs1,0.5,50*,-1.3,0,0.8,16
COc1ccc(-c2cc(NCCc3ccncc3)n3ncnc3n2)cc1,0.5,49,2.1,nt,0.3,70*
Cn1c(-c2ccc[nH]c2=O)nc2cc(Cl)ccc21,nt,nt,0.86,4,nt,nt
CCCCS(=O)CC(O)COc1ccc(C(C)(C)C)cc1 (stereo unspecified),0.4,58*,-0.51,3,0.9,8
CCCS(=O)(=O)N1CCCC(C(=O)NCCCN2CCN(c3ccccc3F)CC2)C1 (stereo unspecified),1,0,0.57,-1,1,2
CCn1c(CNc2nc3ccccc3n2C(C)C)nc2ccccc21,0.2,82*,-3.9,-3,0.2,82*
c1ccc(-c2c[nH]c3[n+]2CCCCC3)cc1,0.5,55*,0.53,1,1,-4
O=C(c1cccc(C(=O)N2CCN(c3ccccc3)CC2)c1)N1CCN(c2ccccc2)CC1,0.6,41,0.25,-2,0.7,34
CC(NC(=O)NCc1cccnc1)(C(F)(F)F)C(F)(F)F,0.2,77*,-0.84,8,0.7,33
O=C1c2ccccc2C(O)(c2ncc[nH]2)N1CCc1ccccc1 (stereo unspecified),0.1,92*,-0.033,11,1,-1
CCC(=O)N1c2ccc(S(=O)(=O)CCC(=O)NCCC3=CCCCC3)cc2CC1C (stereo unspecified),0.8,21,0.94,6,0.4,61*
CCc1ccc2[nH]c(=O)c(CN(CCCN3CCOCC3)C(=O)Nc3ccc(Cl)cc3)cc2c1,0.6,39,-1.2,4,0.6,38
CCCC(=O)c1c(NC(C)C)cc(C)oc1=O,0.9,8,-0.31,nt,2.2*,-122
Cc1ccc(C(=O)CC(C(=O)O)n2cccn2)cc1 (stereo unspecified),0.9,13,-0.28,nt,1,5
SMILES,CYP2C19 act,CYP2C19 inh,Cav3 T inh,HIV Rev-RRE inh,CYP2C9 activ,CYP2C9 inhib
Cc1nc(SCC(=O)NC2CCCC2)[nH]c(=O)c1Cc1ccccc1,0.8,16,nt,0,0.5,46
CC(=O)Nc1ccc2[nH]c3ccccc3c2c1,0.3,73*,0.13,5,0.9,10
CC(C)Cc1nc(N2CCN(C(=O)C(C)C)CC2)c(C#N)c2c1CCC2,0.2,84*,-5.7*,-1,0.2,81*
COc1ccc(C2=NOC(c3nnc(-c4ccccc4)o3)C2)cc1 (stereo unspecified),nt,nt,-0.13,nt,nt,nt
Cc1ccc(SCCNC(=S)Nc2ccc(C)c(C)c2)cc1,0.6,44,-4.4*,0,0.7,29
Cc1ccccc1NC(=O)c1ccccc1O,0.9,10,-2.8,10,0.8,16
O=C(NCc1ccco1)c1cccc(NC(=O)c2ccccc2)c1,0.6,38,0.69,-1,0.1,93*
COC(=O)C(Cc1c[nH]c2ccccc12)NC(C)=O (stereo unspecified),nt,nt,0.35,6,nt,nt
CCOC(=O)c1ccc(NC(=O)CC2C(=O)N(c3ccc(F)cc3)C(=O)N2CCCOC)cc1 (stereo unspecified),0.6,36,-0.081,10,0.5,49
CCc1ccccc1NC(=O)CN(c1cccc(OC)c1)S(C)(=O)=O,0.1,86*,1.4,3,0.4,63*
O=C(CSc1ncn[nH]1)Nc1nc(-c2ccccc2)ns1,0.2,78*,-0.28,4,0.2,79*
O=C(CN1CCOCC1)Nc1nc2ccc(Br)cc2s1,0.8,15,-0.59,6,0.3,65*
O=C(CSc1n[nH]c(-c2ccc(S(=O)(=O)N3CCCCC3)cc2)n1)Nc1nccs1,1,4,-0.52,10,0.1,87*
Brc1cccc(-c2nnc(SCc3nc4ccccc4[nH]3)o2)c1,0.7,32,nt,9,1.3,-27
CCOC(=O)[C@@H]1[C@H]2COc3ccccc3[C@@H]2N2C(=O)N(c3ccc(C(F)(F)F)cc3)C(=O)[C@]12C,nt,nt,-2.4,nt,nt,nt
CCCc1[nH]n(-c2nc3ccccc3s2)c(=O)c1C=NCC(C)C,0.7,33,-0.61,16,0.5,51*
COc1ccc(Cn2nnc3c(=O)[nH]c(C(=O)NCCc4ccc(F)cc4)nc32)cc1OC,1,-1,0.79,nt,0.3,74*
COc1ccccc1OCCCn1c(=O)oc2ccc(C)cc21,0.4,56*,-3.6,6,0.8,20
COc1ccccc1CN(CC(=O)NCC1CCCO1)C(=O)CNS(=O)(=O)c1ccc(C)cc1 (stereo unspecified),0.8,16,-0.54,3,0.7,25
CS(=O)(=O)c1ccc(Cl)c(S(=O)(=O)NCc2ccccc2)c1,0.8,17,0.27,1,1,2
Cc1ccc(CNC(=O)Cn2cncn2)cc1,0.7,26,0.17,5,1.1,-6
O=S(=O)(c1cccc(-c2csc(-c3cccnc3)n2)c1)N1CCCCC1,0.1,94*,-1.2,2,0.1,94*

# Compound activity as filed in PubChem BioAssay.
